Screening data as filed in PubChem.
Shown is part of a subset that was picked to be rich in hits.
tolC growth inh: growth inhibitors of E. coli BW25113 tolC mutant; OD615; growth inhibition, % at 10 µM (by protocol); 65,000 tested, 2.2% active;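 active means growth inhibition at or above a cutoff equal to the mean over every tested compound plus 3 SD, cut at about 60% in these data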;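 further: growth measured after 20 h incubation at 37 °C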
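Test system: E. coli BW25113 ΔtolC::kan bacteria; incubation: 37 °C, 20 h exposure; medium: LB broth supplemented with 50 µg/mL kanamycin; read-out basis: percent growth inhibition; signal: A615 absorbance measurement; compound: 10 µM final, single dose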
AP complement: alternative pathway complement inhibition, orthogonal assay; Human serum alternative complement pathway, LPS-coated ELISA, C3 deposition; tested in compound mixtures; 62,000 tested, 0.08% active; inhibition, % at 5 µM;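 active means inhibition above 30% in each of the two pooled mixtures holding the compound, so the lower value exceeds 30%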
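Assay system: Human serum alternative complement pathway, C3 deposition on LPS-coated wells | Incubation: 1 h serum-compound exposure at 37 °C | Doses: 5 µM per compound in ten-compound mixtures | Read-out: Percent inhibition | Technique: ELISA with HRP anti-human C3 antibody, TMB substrate, absorbance 450 nm | Replication: Two pool placements per compound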
MMP-13 inhibitor: blocks human MMP13 activity. P45452. MMP-13 fTHP FRET cleavage, Mca fluorescence. inhibition, % at 4 µM. 65,000 tested, 0.07% active;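 active means inhibition above the mean of compound-free control plate wells plus 3 SD, cut at about 14% in these data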
Ec RNAP inh: blocks E. coli RNA polymerase transcription; AID 559; 62,000 tested, 0.2% active; inhibition, %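 (tested at 10 µM)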; P0A8V2; fluorescence transcription assay; in the data active means inhibition above about 20%
E coli WT exp: E. coli BW25113 growth inhibition, expanded screen; OD600 absorbance; growth inhibition, % at 100 µM; 98,000 tested, 0.15% active; AID 710;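 active means growth inhibition above about 50% at one test dose, limit read from the data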;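 further: growth measured after 20 h incubation at 37 °C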
BAP1 block: blocks human BAP1 ubiquitin-AMC hydrolysis. Q92560. recombinant BAP1, Ub-AMC hydrolysis fluorescence kinetic; active compounds read low. calls only at 20 µM. 72,000 tested, 0.48% active. AID 436;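 active means activity remaining at or below 50% of control, provided the compound also passes the data quality filters; inactive means the rest, including low values that fail the filters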
Target sequence (Q92560 whole entry, looked up): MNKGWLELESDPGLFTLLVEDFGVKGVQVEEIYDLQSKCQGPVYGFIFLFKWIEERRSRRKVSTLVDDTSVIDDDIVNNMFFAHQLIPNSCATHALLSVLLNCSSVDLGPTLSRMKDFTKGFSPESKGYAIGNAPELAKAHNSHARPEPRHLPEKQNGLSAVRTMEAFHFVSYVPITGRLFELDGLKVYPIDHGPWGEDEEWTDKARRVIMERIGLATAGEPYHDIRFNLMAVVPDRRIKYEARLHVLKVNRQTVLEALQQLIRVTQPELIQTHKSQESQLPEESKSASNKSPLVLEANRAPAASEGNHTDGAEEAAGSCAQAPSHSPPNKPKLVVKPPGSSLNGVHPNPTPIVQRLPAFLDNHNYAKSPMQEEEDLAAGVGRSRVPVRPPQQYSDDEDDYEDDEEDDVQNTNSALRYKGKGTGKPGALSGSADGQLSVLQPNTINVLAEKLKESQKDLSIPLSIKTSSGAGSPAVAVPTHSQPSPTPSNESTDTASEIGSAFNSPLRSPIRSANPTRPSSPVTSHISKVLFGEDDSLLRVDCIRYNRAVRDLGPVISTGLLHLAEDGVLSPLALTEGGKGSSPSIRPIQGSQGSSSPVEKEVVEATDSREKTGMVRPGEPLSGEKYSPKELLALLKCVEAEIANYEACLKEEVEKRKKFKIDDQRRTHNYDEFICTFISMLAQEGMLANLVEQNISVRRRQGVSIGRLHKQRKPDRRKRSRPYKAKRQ
Numbers stand for hits; . = inactive; / = no result shown; + = active, no number.

SMILES | tolC growth inh | AP complement | MMP-13 inhibitor | Ec RNAP inh | E coli WT exp | BAP1 block
N/C(=N/O)c1nc(N2CCCC2)nc(N(c2ccccc2)c2ccccc2)n1 | 72 | . | . | . | . | .
O=C(Nc1ccncc1)C1(c2ccccc2)CCCC1 | . | 39 | . | . | . | .
CC(C)(C)NC(=O)C(c1ccco1)N(C(=O)Cn1nnc(-c2ccc(F)cc2)n1)c1ccccc1F (centres undefined) | 71 | . | . | . | . | .
CCOC(=O)c1cn(CC)c2cc(N3CCCCC3)c(F)cc2c1=O | 100 | . | . | . | / | .
COc1ccc(C2CC(c3ccccc3)n3nc(NC(=O)c4cccs4)nc3N2)cc1 (centres undefined) | 65 | . | . | . | . | .
CCC(Sc1nnnn1-c1ccccc1)C(=O)NC(C)c1ccccc1 (centres undefined) | . | . | . | . | . | .
CCOC(=O)c1c(NC(=O)c2ccc(OC)cc2OC)sc2c1CCC2 | / | / | / | / | / | .
COc1ccc(-c2cnc(N)nc2-c2ccc(OC)cc2O)cc1 | . | . | . | . | . | .
O=C(Cn1c2ccccc2c(=O)c2ccccc21)Nc1ccc2c(c1)OCCO2 | / | / | / | / | / | .
CCOc1ccc2nc(NC(=O)C(CC)Sc3nc(C)cc(=O)[nH]3)sc2c1 (centres undefined) | 67 | . | . | . | . | .
CCn1c(CNc2cccc(Cl)c2)nnc1SCC(=O)OC1CCCCC1 | 60 | . | . | . | . | .
CCN1C(=S)SC(=O)C1=C1C=C(C)N(CCO)C(C)=C1 | . | . | . | . | . | /
Cc1nc2ccc3nc(NC(=O)c4ccc(C#N)cc4)sc3c2s1 | / | / | / | / | / | .
CCOC(=O)c1c(C)[nH]c(C)c1C(=O)COC(=O)[C@@H](NC(=O)c1ccccc1OCC)C(C)C | / | / | / | / | . | /
O=C1Nc2ccccc2C12OCC(COc1ccc(Cl)cc1)O2 (centres undefined) | 93 | . | . | . | . | .
COc1cccc(-c2cc(=O)c3ccccc3o2)c1N | / | / | / | / | / | .
O=C(Nc1cccc(Cl)c1)Nc1nccs1 | 69 | . | . | . | 77 | .
O=C(c1ccc(COc2ccccc2Br)o1)N1CCN(c2ccccn2)CC1 | / | / | / | / | . | /
CC1(C)CC(=C2C3C=CC2C2C(=C4CC(C)(C)NC(C)(C)C4)C=CC32)CC(C)(C)N1 (centres undefined) | / | / | / | / | / | .
Cc1c(NC(=O)Cc2ccccc2)cccc1-c1nc2ncccc2o1 | / | / | / | / | / | .
CC(C)(C)c1ccc(C(=O)Oc2ccc(Cl)cc2)cc1 | / | / | / | / | / | .
Cc1cc(-c2ccco2)c(C#N)c2nc3ccccc3n12 | 81 | . | . | . | . | /
Cc1ccc(O)c(-c2cc(-c3ccccc3C)[nH]n2)c1 | 100 | . | . | . | . | .
O=C(c1ccccc1)N1CCN(Cc2ccccn2)CC1 | / | / | / | / | / | .
CCOc1cccc(C2NC(=O)NC(C)=C2C(=O)OCC(Cl)(Cl)Cl)c1 (centres undefined) | / | / | / | / | / | .
SMILES | tolC growth inh | AP complement | MMP-13 inhibitor | Ec RNAP inh | E coli WT exp | BAP1 block
CCOC(=O)c1ccc(N2C(=O)c3n[nH]c(C)c3C2c2ccc(OC)cc2)cc1 (centres undefined) | . | . | . | . | . | .
Cc1nc(N)nc(-c2ccccc2O)n1 | / | / | / | / | . | /
Cc1nn(-c2ccccc2)c2sc(C(=O)OCn3nnc4ccccc4c3=O)cc12 | . | / | . | / | / | +
CC1CCC(C(=O)Oc2ccc(Br)cc2)CC1 (centres undefined) | / | / | / | / | / | .
CN(c1ccccc1C(=O)Nc1ccc(S(=O)(=O)N2CCCC2)cc1)S(C)(=O)=O | / | / | / | / | . | /
C=CCn1c(=O)n2ncnc2c2c3c(sc21)CCCC3 | / | / | / | / | . | /
CC(C)C(c1nnnn1C1CCCC1)N1CCCc2ccccc21 (centres undefined) | 74 | . | . | . | . | .
Oc1cc(O)cc(/C=C/c2ccc(O)c(O)c2)c1 | / | / | / | / | / | +
Cc1cc(C)nc(NS(=O)(=O)c2ccc(NC(=O)c3ccc(S(=O)(=O)N4CCOCC4)cc3)cc2)n1 | / | / | / | / | . | .
COc1ccc(C(=O)Nc2ccc(Cl)c(Cl)c2)c(OC)n1 | . | . | . | . | . | .
CC(C)C(C(=O)NCc1ccco1)N(C(=O)CNS(=O)(=O)c1ccc(Cl)cc1)C1CCCC1 (centres undefined) | 73 | . | . | . | . | .
Cc1nc(N2CCN(c3ccccc3)CC2)nc2c1C(=O)CCC2 | 91 | . | . | . | . | .
COc1ccc(-n2c(SC)nc(O)c(Cc3ccccc3)c2=O)cc1 | / | / | / | / | . | /
CSc1ccc(-c2cc(=O)c3ccccc3o2)cc1 | 61 | . | . | . | . | .
CCCCC(=O)Nc1cccc(-c2nnc(-c3ccccc3)o2)c1 | 68 | . | . | . | . | .
Cc1ccc([N+](=O)[O-])c(NC(=O)c2ccc([N+](=O)[O-])cc2)c1 | / | / | / | / | / | .
CCOc1cc(/C=C(/C#N)c2ccc(F)cc2)ccc1OCc1ccc(C(=O)O)o1 | 82 | . | . | . | . | /
CCn1cc(C(=O)OCC(=O)OC2CC(C)CCC2C(C)C)c(=O)c2ccc(C)nc21 (centres undefined) | 84 | . | . | . | . | .
COc1cccc2sc(=NC(=O)c3ccc(S(=O)(=O)N4CCCc5ccccc54)cc3)n(C)c12 | / | / | / | / | / | .
Cc1ccc(N(CC(=O)Nc2cccc(C)c2)S(=O)(=O)c2cccc3nonc23)cc1 | 62 | . | . | . | . | .
O=C(Cc1ccccc1)Nc1ccccc1N1CCN(c2ccccc2)CC1 | 63 | . | . | . | . | .
Cc1cc(/C=C(/C#N)c2cccc(F)c2)c(C)n1-c1cccnc1 | 99 | . | . | . | . | .
CSc1ccc(C2Nc3ccccc3NC3=C2C(=O)CC(c2ccc(Cl)cc2)C3)cc1 (centres undefined) | / | / | / | / | / | .
CCOC(=O)CSc1n[nH]c(-c2ccco2)n1 | . | . | . | . | . | .
CCN1C(=S)SC(=O)C1=C1C=C(C)N(CCOC)C(C)=C1 | . | . | 27 | . | / | /
SMILES | tolC growth inh | AP complement | MMP-13 inhibitor | Ec RNAP inh | E coli WT exp | BAP1 block
Cc1ccccc1S(=O)(=O)Cc1ccc(C(=O)N2CCN(c3cccc(C)c3C)CC2)o1 | 69 | . | . | . | . | .
O=C(Nc1ccc2c(c1)C(=O)N(c1cccc(O)c1)C2=O)c1ccc(Br)cc1 | / | / | / | / | / | .
CCN(c1ccccc1)c1ncnc2c1cnn2-c1ccccc1 | 100 | . | . | . | . | .
CCSCC1COC(c2cccn2Cc2ccc(C)cc2)=N1 (centres undefined) | 61 | . | . | . | . | .
CCOC(=O)c1c(NC(=O)CN2C(=O)c3ccccc3C2=O)sc2c1CCC2 | / | / | / | / | / | .
CN(c1ccccc1C(=O)Nc1ccc(S(=O)(=O)N2CCCCC2)cc1)S(C)(=O)=O | 100 | . | . | . | . | .
Cc1nn(C(=O)c2ccc(Br)cc2)c(C)c1Sc1ccccc1[N+](=O)[O-] | / | / | / | / | / | .
CC1(C(=O)NCc2cccnc2)CCC(=O)N1Cc1cccs1 (centres undefined) | . | 36 | . | . | . | .
